# Results as given in ChEMBL document CHEMBL1146599, “Substituted pyrrol-1-ylacetic acids that combine aldose reductase enzyme inhibitory activity and ability to prevent the nonenzymatic irreversible modification of proteins from monosaccharides” (J Med Chem, 2003).
# Several values for one entry are separate records, joined by “and”; a condition that tells them apart may be missing. Identical values can stand only once.
# Experiments:
# [1] = molecular target: Aldo-keto reductase family 1 member B1 (Rattus norvegicus) (UniProt P07943); test: In vitro inhibitory activity against aldose reductase of rat lens at 10E-6 M concentration
# Outline: (§1)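 Aldose reductase was prepared from lenses quickly removed from euthanized Fischer-344 rats of both sexes. Compounds were dissolved in 0.2 M NaHCO3. Activity was followed spectrophotometrically as NADPH oxidation. Runs were done in triplicate, and values are means with standard error from three determinations.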
# [2] = molecular target: Aldo-keto reductase family 1 member B1 (Rattus norvegicus) (UniProt P07943); test: In vitro inhibitory activity against aldose reductase of rat lens at 10E-7 M concentration; outline: as §1
# [3] = molecular target: Aldo-keto reductase family 1 member B1 (Homo sapiens, UniProt P15121); test: (§2) Inhibitory activity against aldose reductase enzyme
# [4] = molecular target: Aldo-keto reductase family 1 member B1 (Rattus norvegicus, UniProt P07943); test: as §2; outline: as §1
# [5] = molecular target: Aldo-keto reductase family 1 member B1 (Rattus norvegicus) (UniProt P07943); test: In vitro inhibitory activity against aldose reductase of rat lens at 10E-8 M concentration; outline: as §1
# [6] = molecular target: Aldo-keto reductase family 1 member B1 (Rattus norvegicus) (UniProt P07943); test: In vitro inhibitory activity against aldose reductase of rat lens at 10E-9 M concentration; outline: as §1
# Albumin [7] = molecular target: T1, Albumin (Bos taurus, UniProt P02769); test: Formation of DNPH-reactive carbonyl groups in bovine serum albumin exposed to fructose (1 mM); p<0.001; format: functional; conditions: cattle
# T1 sequence (P02769 whole entry): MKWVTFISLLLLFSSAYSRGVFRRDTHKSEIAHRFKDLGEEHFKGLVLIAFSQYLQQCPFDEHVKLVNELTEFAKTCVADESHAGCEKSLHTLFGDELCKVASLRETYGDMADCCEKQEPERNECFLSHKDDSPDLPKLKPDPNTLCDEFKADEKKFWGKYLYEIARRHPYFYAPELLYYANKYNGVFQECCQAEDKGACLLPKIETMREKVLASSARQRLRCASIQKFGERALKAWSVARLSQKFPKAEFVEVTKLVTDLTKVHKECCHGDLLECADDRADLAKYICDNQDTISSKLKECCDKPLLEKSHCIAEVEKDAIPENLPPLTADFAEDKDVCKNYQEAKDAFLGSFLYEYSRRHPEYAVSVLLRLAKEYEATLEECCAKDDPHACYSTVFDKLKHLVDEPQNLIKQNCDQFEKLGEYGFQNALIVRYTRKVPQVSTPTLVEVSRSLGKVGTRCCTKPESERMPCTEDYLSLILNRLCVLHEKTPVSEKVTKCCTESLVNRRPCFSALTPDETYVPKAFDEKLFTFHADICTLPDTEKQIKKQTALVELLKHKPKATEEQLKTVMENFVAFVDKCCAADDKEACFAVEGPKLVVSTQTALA
# Outline: (§3)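 Bovine serum albumin (fraction V, essentially fatty acid free) was incubated with fructose for 28 days. Compounds were added as potassium salts dissolved in water. Data are means ± SD with the number of samples given. Significance versus control was assessed by Student's t test.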
# Albumin [8] = molecular target: T1, Albumin; test: Formation of DNPH-reactive carbonyl groups in bovine serum albumin exposed to fructose (2.5 mM); not detectable.; format: functional; conditions: cattle; outline: as §3
# Albumin [9] = molecular target: T1, Albumin; test: Formation of DNPH-reactive carbonyl groups in bovine serum albumin exposed to fructose (5 mM); not detectable; format: functional; conditions: cattle; outline: as §3
# Albumin [10] = molecular target: T1, Albumin; test: In vitro ability to inhibit the irreversible modification of the model protein albumin in the presence of fructose as glycating agent (1 mM); outline: as §3
# Albumin [11] = molecular target: T1, Albumin; test: In vitro ability to inhibit the irreversible modification of the model protein albumin in the presence of fructose as glycating agent (2.5 mM); outline: as §3
# Albumin [12] = molecular target: T1, Albumin; test: In vitro ability to inhibit the irreversible modification of the model protein albumin in the presence of fructose as glycating agent (5 mM); outline: as §3
# Albumin [13] = molecular target: T1, Albumin; test: Glycation-induced fluorescence changes of bovine serum albumin when exposed to fructose (1 mM); p<0.001; format: functional; conditions: cattle; outline: as §3
# Albumin [14] = molecular target: T1, Albumin; test: Glycation-induced fluorescence changes of bovine serum albumin when exposed to fructose (2.5 mM); p<0.001; format: functional; conditions: cattle; outline: as §3
# Albumin [15] = molecular target: T1, Albumin; test: Glycation-induced fluorescence changes of bovine serum albumin when exposed to fructose (5 mM); p<0.001; format: functional; conditions: cattle; outline: as §3
# Albumin [16] = molecular target: T1, Albumin; test: Formation of DNPH-reactive carbonyl groups in bovine serum albumin exposed to fructose (1 mM); not detectable; format: functional; conditions: cattle; outline: as §3
# [17] = molecular target: Aldo-keto reductase family 1 member B1 (Rattus norvegicus) (UniProt P07943); test: In vitro inhibitory activity against aldose reductase of rat lens at 10E-5 M concentration; outline: as §1
# Albumin [18] = molecular target: T1, Albumin; test: Formation of DNPH-reactive carbonyl groups in bovine serum albumin exposed to fructose (1 mM); p<0.01; format: functional; conditions: cattle; outline: as §3
# Albumin [19] = molecular target: T1, Albumin; test: Formation of DNPH-reactive carbonyl groups in bovine serum albumin exposed to fructose (2.5 mM); p<0.001; format: functional; conditions: cattle; outline: as §3
# Albumin [20] = molecular target: T1, Albumin; test: Formation of DNPH-reactive carbonyl groups in bovine serum albumin exposed to fructose (5 mM); not detectable.; format: functional; conditions: cattle, 5000 µM; outline: as §3
# Albumin [21] = molecular target: T1, Albumin; test: Glycation-induced fluorescence changes of bovine serum albumin when exposed to fructose (1 mM); p<0.01; format: functional; conditions: cattle; outline: as §3
# Albumin [22] = molecular target: T1, Albumin; test: Formation of DNPH-reactive carbonyl groups in bovine serum albumin exposed to fructose; p<0.001; format: functional; conditions: cattle; outline: as §3
# Albumin [23] = molecular target: T1, Albumin; test: Formation of DNPH-reactive carbonyl groups in bovine serum albumin exposed to fructose; not detectable.; format: functional; conditions: cattle; outline: as §3
smiles,measurement,setting,value
O=C(O)Cn1ccc(C(=O)c2cccc3ccccc23)c1,inhibition,[1],58%
same,inhibition,[2],59%
O=C(O)Cn1ccc(C(=O)c2ccc3c(c2)CCO3)c1,inhibition,[1],42%
COc1ccc(C(=O)c2ccn(CC(=O)O)c2)cc1,inhibition,[1],72%
same,inhibition,[2],26%
NC(=O)[C@@H]1C[C@]2(NC(=O)NC2=O)c2cc(F)ccc2O1,IC50,[3],35 nM
COc1ccc(C(=O)c2cc(C(=O)c3ccc(OC)cc3)n(CC(=O)O)c2)cc1,IC50,[4],2.36 nM
same,inhibition,[1],96%
same,inhibition,[2],94%
same,inhibition,[5],59%
same,inhibition,[6],41%
same,Carbonyl group,Albumin [7],2.52 nM/mg
same,Carbonyl group,Albumin [8],not detectable
same,Carbonyl group,Albumin [9],not detectable
same,Inhibition,Albumin [10],50%
same,inhibition at 1000 µM,Albumin [10],38%
same,Inhibition,Albumin [11],57% and 100%
same,Inhibition,Albumin [12],100%
same,Relative florescence,Albumin [13],17.3
same,Relative florescence,Albumin [14],11.8
same,Relative florescence,Albumin [15],3.3
O=C(O)Cn1ccc(C(=O)c2ccc3occc3c2)c1,inhibition,[1],40%
O=C(O)Cn1ccc(C(=O)Cc2ccccc2)c1,inhibition,[1],29%
O=C(O)Cn1ccc(C(=O)c2ccc(-n3cccc3)cc2)c1,inhibition,[1],80%
same,inhibition,[2],39%
same,Carbonyl group,Albumin [8],not detectable
same,Carbonyl group,Albumin [9],not detectable
same,Inhibition,Albumin [10],37% and 100%
same,Inhibition,Albumin [11],65% and 100%
same,Inhibition,Albumin [12],100%
same,Relative florescence,Albumin [13],17.4
same,Relative florescence,Albumin [14],9.8
same,Relative florescence,Albumin [15],4.7
same,Carbonyl group,Albumin [16],not detectable
O=C(O)Cn1ccc(Cc2ccccc2)c1,inhibition,[1],9%
CC(C)(C)c1ccc(C(=O)c2ccn(CC(=O)O)c2)cc1,inhibition,[1],41%
Cc1ccc(C(=O)c2ccn(CC(=O)O)c2)cc1,inhibition,[1],46%
O=C(O)Cn1ccc(C(=O)c2ccc(Cl)cc2)c1,inhibition,[1],41%
Cn1cc(C(=O)c2ccn(CC(=O)O)c2)c2ccccc21,inhibition,[1],38%
O=C(O)Cn1cccc1C(=O)c1ccccc1,inhibition,[17],36%
O=C(O)Cn1ccc(C(=O)c2ccc3ccccc3c2)c1,inhibition,[1],79%
same,inhibition,[2],72%
same,inhibition,[5],49%
O=C(O)Cn1cc(C(=O)c2ccccc2)c2ccccc21,inhibition,[1],38%
COc1ccc(C(=O)c2cc(C(=O)c3ccccc3)n(CC(=O)O)c2)cc1,inhibition,[1],93%
same,inhibition,[2],51%
same,inhibition,[5],13%
same,Carbonyl group,Albumin [18],4.38 nM/mg
same,Carbonyl group,Albumin [19],1.7 nM/mg
same,Carbonyl group,Albumin [20],not detectable
same,Inhibition,Albumin [10],20%
same,inhibition at 1000 µM,Albumin [10],17%
same,Inhibition,Albumin [11],41% and 66%
same,Inhibition,Albumin [12],75% and 100%
same,Relative florescence,Albumin [21],23.1
same,Relative florescence,Albumin [14],11.5
same,Relative florescence,Albumin [15],6.9
O=C(O)Cn1ccc(C(=O)c2ccc(-c3ccccc3)cc2)c1,inhibition,[1],76%
same,inhibition,[2],37%
O=C(O)Cn1ccc(C(=O)c2cccc(Cl)c2)c1,inhibition,[1],44%
O=C(O)Cn1ccc(C(=O)c2ccc(O)cc2)c1,inhibition,[1],45%
Cc1c(C)c2c(c(C)c1O)CCC(C)(C(=O)O)O2 (stereo unspecified) [TROLOX],inhibition,[17],12%
same,Inhibition,Albumin [10],54% and 32%
same,Carbonyl group,Albumin [22],3.44 nM/mg
same,Relative florescence,Albumin [13],12.8
O=C(O)Cn1cc(C(=O)c2ccccc2)cc1C(=O)c1ccccc1,inhibition,[1],82%
same,inhibition,[2],62%
same,inhibition,[5],27%
O=C(O)Cn1ccc(C(=O)c2ccc(C(F)(F)F)cc2)c1,inhibition,[1],47%
O=C(O)Cn1ccc(C(=O)c2ccc([N+](=O)[O-])cc2)c1,inhibition,[1],18%
O=C(O)Cn1ccc(C(=O)c2ccccc2)c1,inhibition,[1],27%
O=C(O)Cn1ccc(C(=O)c2ccn(-c3ccccc3)c2)c1,inhibition,[1],67%
same,inhibition,[2],39%
same,Carbonyl group,Albumin [7],1.55 nM/mg
same,Carbonyl group,Albumin [8],not detectable
same,Inhibition,Albumin [10],24% and 69%
same,Carbonyl group,Albumin [23],not detectable
same,Inhibition,Albumin [12],41% and 100%
same,Relative florescence,Albumin [13],21
same,Relative florescence,Albumin [14],21
same,Relative florescence,Albumin [15],16.4
